Data: ChEMBL document CHEMBL4354843, “Structure-Based Design of a Potent and Selective Covalent Inhibitor for SRC Kinase That Targets a P-Loop Cysteine” (J Med Chem, 2020)
Activity calls are given as the source filed them. The rule behind the calls is not given here.

What was measured:
[1] = biological target: Eukaryotic translation initiation factor 2-alpha kinase 1 (Homo sapiens) (UniProt Q9BQI3); assay: Binding affinity to wild-type human partial length EIF2AK1 (Q147 to E603 residues) expressed in mammalian expression system assessed as residual binding level at 1 uM by Kinomescan method relative to control
Chain of Eukaryotic translation initiation factor 2-alpha kinase 1 (Homo sapiens) (Q9BQI3 whole entry, the tested form may be a part): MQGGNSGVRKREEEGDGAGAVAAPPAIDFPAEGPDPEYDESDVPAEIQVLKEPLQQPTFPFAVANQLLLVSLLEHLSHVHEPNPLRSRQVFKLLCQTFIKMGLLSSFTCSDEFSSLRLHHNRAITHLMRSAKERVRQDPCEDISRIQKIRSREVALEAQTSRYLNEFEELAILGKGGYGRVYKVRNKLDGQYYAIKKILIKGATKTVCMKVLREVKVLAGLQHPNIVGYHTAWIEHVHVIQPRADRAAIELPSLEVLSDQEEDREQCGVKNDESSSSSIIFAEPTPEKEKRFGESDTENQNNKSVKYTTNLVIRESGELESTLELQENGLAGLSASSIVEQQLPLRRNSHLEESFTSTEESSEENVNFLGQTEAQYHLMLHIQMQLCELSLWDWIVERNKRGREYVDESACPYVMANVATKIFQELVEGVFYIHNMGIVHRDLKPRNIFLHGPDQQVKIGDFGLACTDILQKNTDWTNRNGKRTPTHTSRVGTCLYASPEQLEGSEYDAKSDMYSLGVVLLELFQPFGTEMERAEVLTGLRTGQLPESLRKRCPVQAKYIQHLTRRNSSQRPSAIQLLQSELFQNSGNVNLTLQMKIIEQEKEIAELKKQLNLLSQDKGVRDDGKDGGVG

[2] = biological target: Myosin light chain kinase 2, skeletal/cardiac muscle (Homo sapiens) (UniProt Q9H1R3); assay: Binding affinity to wild-type human partial length MYLK2 (D258 to K570 residues) expressed in bacterial expression system assessed as residual binding level at 1 uM by Kinomescan method relative to control
Chain of Myosin light chain kinase 2, skeletal/cardiac muscle (Homo sapiens) (Q9H1R3 whole entry, the tested form may be a part): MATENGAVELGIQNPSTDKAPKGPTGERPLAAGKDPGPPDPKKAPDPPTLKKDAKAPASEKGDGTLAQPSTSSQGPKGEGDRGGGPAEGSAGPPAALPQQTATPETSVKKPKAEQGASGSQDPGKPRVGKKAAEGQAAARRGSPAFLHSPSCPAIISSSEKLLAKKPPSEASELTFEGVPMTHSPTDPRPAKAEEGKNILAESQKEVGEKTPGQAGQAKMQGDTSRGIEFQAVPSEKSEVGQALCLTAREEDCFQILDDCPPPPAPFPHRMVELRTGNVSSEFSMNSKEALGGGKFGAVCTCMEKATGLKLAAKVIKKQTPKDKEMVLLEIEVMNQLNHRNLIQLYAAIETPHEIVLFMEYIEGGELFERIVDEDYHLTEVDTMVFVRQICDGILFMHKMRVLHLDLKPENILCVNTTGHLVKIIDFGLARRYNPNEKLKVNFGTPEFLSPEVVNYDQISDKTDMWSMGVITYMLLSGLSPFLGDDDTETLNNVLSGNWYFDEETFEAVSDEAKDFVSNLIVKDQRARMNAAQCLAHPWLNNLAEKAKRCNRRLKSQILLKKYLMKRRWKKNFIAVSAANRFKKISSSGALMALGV

[3] = system: Receptor-type tyrosine-protein kinase FLT3 (Homo sapiens), P36888 [UNDEFINED MUTATION]; assay: Binding affinity to human partial length FLT3 ITD/F691L double mutant expressed in bacterial expression system assessed as residual binding level at 1 uM by Kinomescan method relative to control
Procedure, shortened: (§1)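 KinomeScan active site-directed competition binding panel (468 kinases), compound tested at 1 μM. Result expressed as remaining kinase signal versus DMSO control (percent of control).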

[4] = system: Phosphatidylinositol 4,5-bisphosphate 3-kinase catalytic subunit alpha isoform (Homo sapiens), P42336 [I800L]; assay: Binding affinity to human partial length PIK3CA I800L mutant (R108 to N1068 residues) expressed in mammalian expression system assessed as residual binding level at 1 uM by Kinomescan method relative to control; procedure, shortened: as §1
[5] = biological target: Microtubule-associated serine/threonine-protein kinase 1 (Homo sapiens) (UniProt Q9Y2H9); assay: Binding affinity to wild-type human partial length MAST1 (S346 to V730 residues) expressed in mammalian expression system assessed as residual binding level at 1 uM by Kinomescan method relative to control
Procedure, shortened: (§2)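 Active-site-directed competition binding panel of 468 kinases (KinomeScan), compound at 1 μM. The read-out is kinase remaining bound, given as a percentage of the DMSO control. […]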

[6] = system: Tyrosine-protein kinase ABL1 (Homo sapiens), P00519 [F317L]; assay: Binding affinity to human phosphorylated ABL1 F317L mutant (S229 to K512 residues) expressed in mammalian expression system assessed as residual binding level at 1 uM by Kinomescan method relative to control; procedure, shortened: as §1
Chain of Tyrosine-protein kinase ABL1 (Homo sapiens), P00519 [F317L] (P00519 whole entry F317L, the tested form may be a part): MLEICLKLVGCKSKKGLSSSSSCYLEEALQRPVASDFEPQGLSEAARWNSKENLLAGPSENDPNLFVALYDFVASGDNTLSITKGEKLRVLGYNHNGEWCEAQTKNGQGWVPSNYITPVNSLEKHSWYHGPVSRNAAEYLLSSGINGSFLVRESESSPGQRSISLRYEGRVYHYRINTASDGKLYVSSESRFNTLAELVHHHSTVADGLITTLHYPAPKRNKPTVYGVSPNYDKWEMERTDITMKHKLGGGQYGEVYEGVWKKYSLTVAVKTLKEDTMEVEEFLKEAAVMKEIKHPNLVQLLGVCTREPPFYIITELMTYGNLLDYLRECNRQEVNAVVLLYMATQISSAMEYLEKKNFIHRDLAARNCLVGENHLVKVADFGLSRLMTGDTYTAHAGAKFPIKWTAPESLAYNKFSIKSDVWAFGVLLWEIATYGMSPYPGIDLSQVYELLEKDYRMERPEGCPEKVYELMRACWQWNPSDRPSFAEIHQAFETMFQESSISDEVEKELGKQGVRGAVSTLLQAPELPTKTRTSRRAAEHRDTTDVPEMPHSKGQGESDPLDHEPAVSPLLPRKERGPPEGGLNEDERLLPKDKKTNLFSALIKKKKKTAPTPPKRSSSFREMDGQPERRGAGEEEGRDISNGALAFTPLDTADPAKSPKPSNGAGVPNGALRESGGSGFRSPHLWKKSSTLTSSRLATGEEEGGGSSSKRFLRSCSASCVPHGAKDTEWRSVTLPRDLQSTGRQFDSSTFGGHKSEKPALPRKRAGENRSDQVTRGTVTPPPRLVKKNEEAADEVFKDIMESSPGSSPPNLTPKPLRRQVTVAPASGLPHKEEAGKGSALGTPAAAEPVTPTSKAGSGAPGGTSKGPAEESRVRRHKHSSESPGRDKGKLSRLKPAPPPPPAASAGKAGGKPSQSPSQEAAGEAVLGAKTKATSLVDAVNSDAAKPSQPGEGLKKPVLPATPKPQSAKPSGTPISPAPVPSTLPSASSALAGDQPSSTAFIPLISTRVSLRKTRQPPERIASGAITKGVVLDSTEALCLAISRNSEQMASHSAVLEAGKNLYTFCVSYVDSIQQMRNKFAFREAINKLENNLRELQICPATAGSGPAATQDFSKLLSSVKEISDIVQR

[7] = biological target: Calcium/calmodulin-dependent protein kinase type 1B (Homo sapiens) (UniProt Q6P2M8); assay: Binding affinity to wild-type human partial length CAMK1B (W9 to A311 residues) expressed in mammalian expression system assessed as residual binding level at 1 uM by Kinomescan method relative to control
Chain of Calcium/calmodulin-dependent protein kinase type 1B (Homo sapiens) (Q6P2M8 whole entry, the tested form may be a part): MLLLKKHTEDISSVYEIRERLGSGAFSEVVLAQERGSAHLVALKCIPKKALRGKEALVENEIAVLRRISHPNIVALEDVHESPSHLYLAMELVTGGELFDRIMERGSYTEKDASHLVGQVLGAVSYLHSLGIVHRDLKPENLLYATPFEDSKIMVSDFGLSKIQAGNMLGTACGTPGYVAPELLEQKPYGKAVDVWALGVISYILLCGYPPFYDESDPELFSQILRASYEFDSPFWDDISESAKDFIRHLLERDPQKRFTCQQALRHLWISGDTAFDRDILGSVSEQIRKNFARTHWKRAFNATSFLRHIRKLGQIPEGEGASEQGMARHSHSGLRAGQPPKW
Procedure, shortened: (§3)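 KinomeScan, an active site-directed competition binding panel of 468 kinases. The test compound was at 1 μM. The readout is remaining kinase binding as a percentage of the DMSO control. Scores above 35% were treated as weak binding and not listed.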

[8] = biological target: Phosphatidylinositol 4-phosphate 5-kinase type-1 gamma (Homo sapiens) (UniProt O60331); assay: Binding affinity to wild-type human partial length PIP5K1C (M1 to T668 residues) expressed in mammalian expression system assessed as residual binding level at 1 uM by Kinomescan method relative to control
[9] = system: Receptor-type tyrosine-protein kinase FLT3 (Homo sapiens), P36888 [D835Y]; assay: Binding affinity to human partial length FLT3 D835Y mutant (Q580 to Y969 residues) expressed in bacterial expression system assessed as residual binding level at 1 uM by Kinomescan method relative to control; procedure, shortened: as §1
[10] = biological target: G protein-coupled receptor kinase 4 (Homo sapiens) (UniProt P32298); assay: Binding affinity to wild-type human full length GRK4 (M1 to C578 residues) expressed in bacterial expression system assessed as residual binding level at 1 uM by Kinomescan method relative to control
Procedure, shortened: (§4)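 Active-site-directed KinomeScan competition binding panel covering 468 kinases, compound tested at 1 μM. Each readout is the kinase signal remaining with compound, expressed as a percentage of the DMSO control. […]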

[11] = biological target: Interleukin-1 receptor-associated kinase 4 (Homo sapiens) (UniProt Q9NWZ3); assay: Binding affinity to wild-type human partial length IRAK4 (M1 to S460 residues) expressed in mammalian expression system assessed as residual binding level at 1 uM by Kinomescan method relative to control
Chain of Interleukin-1 receptor-associated kinase 4 (Homo sapiens) (Q9NWZ3 whole entry, the tested form may be a part): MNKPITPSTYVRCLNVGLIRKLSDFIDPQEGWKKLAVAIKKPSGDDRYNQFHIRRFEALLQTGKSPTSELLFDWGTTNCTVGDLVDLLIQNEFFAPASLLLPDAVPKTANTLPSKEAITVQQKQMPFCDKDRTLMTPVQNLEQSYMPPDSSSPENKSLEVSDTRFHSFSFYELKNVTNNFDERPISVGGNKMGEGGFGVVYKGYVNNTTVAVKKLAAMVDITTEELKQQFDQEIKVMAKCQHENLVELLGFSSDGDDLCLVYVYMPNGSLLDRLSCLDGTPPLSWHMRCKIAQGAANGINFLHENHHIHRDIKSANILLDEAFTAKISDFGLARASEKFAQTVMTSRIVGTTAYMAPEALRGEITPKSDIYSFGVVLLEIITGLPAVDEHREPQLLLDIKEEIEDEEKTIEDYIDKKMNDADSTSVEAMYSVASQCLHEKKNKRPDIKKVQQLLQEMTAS

[12] = system: Epidermal growth factor receptor (Homo sapiens), P00533 [UNDEFINED MUTATION]; assay: Binding affinity to human partial length EGFR E746-A750del mutant expressed in bacterial expression system assessed as residual binding level at 1 uM by Kinomescan method relative to control; procedure, shortened: as §1
[13] = biological target: Receptor-type tyrosine-protein kinase FLT3 (Homo sapiens) (UniProt P36888); assay: Binding affinity to wild-type human partial length autoinhibited FLT3 (H564 to Y969 residues) expressed in mammalian expression system assessed as residual binding level at 1 uM by Kinomescan method relative to control
[14] = biological target: Serine/threonine-protein kinase PAK 6 (Homo sapiens) (UniProt Q9NQU5); assay: Binding affinity to wild-type human partial length PAK6 (N298 to C681 residues) expressed in bacterial expression system assessed as residual binding level at 1 uM by Kinomescan method relative to control; procedure, shortened: as §2
Chain of Serine/threonine-protein kinase PAK 6 (Homo sapiens) (Q9NQU5 whole entry, looked up, the tested form may be a part): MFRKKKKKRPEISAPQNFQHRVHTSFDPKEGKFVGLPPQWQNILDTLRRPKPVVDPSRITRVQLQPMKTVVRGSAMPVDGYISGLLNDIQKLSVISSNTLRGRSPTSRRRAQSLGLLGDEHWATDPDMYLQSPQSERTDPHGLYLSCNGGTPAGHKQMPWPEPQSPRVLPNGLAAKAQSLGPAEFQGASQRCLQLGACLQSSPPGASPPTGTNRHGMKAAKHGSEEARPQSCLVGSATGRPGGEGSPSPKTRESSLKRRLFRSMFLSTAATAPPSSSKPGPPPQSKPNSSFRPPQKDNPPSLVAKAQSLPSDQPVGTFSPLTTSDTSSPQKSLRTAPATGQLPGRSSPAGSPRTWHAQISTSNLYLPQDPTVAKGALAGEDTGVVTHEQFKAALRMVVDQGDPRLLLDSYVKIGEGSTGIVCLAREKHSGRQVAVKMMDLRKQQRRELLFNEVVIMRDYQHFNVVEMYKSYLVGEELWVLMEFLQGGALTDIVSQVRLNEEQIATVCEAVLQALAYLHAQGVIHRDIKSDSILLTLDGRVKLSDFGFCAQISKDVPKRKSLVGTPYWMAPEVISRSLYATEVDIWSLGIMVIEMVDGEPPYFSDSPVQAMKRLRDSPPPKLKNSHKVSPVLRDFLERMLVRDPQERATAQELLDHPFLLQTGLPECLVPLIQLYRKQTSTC

[15] = biological target: Ribosomal protein S6 kinase alpha-6 (Homo sapiens) (UniProt Q9UK32); assay: Binding affinity to wild-type human partial length C-terminal RSK4 kinase domain 2 (I401 to Y711 residues) expressed in bacterial expression system assessed as residual binding level at 1 uM by Kinomescan method relative to control; procedure, shortened: as §3
[16] = biological target: Casein kinase I isoform delta (Homo sapiens) (UniProt P48730); assay: Binding affinity to wild-type human full length CSNK1D (M1 to K409 residues) expressed in bacterial expression system assessed as residual binding level at 1 uM by Kinomescan method relative to control; procedure, shortened: as §4
Chain of Casein kinase I isoform delta (Homo sapiens) (P48730 whole entry, looked up, the tested form may be a part, canonical isoform): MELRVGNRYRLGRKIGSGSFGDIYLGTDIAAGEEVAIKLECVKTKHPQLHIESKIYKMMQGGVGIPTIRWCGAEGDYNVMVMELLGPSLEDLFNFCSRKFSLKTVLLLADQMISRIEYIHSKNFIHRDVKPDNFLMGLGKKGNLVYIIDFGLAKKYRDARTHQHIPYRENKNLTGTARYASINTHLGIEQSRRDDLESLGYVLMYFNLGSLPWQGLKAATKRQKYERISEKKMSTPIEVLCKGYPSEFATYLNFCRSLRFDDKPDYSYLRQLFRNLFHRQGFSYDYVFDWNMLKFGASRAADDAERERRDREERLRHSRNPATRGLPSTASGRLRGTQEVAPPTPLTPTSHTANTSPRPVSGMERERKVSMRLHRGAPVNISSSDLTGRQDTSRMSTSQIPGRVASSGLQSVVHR

[17] = biological target: Ephrin type-A receptor 3 (Homo sapiens) (UniProt P29320); assay: Binding affinity to wild-type human partial length EPHA3 (D604 to K889 residues) expressed in bacterial expression system assessed as residual binding level at 1 uM by Kinomescan method relative to control; procedure, shortened: as §2
[18] = biological target: Serine/threonine-protein kinase 24 (Homo sapiens) (UniProt Q9Y6E0); assay: Binding affinity to wild-type human partial length MST3 (A30 to S311 residues) expressed in bacterial expression system assessed as residual binding level at 1 uM by Kinomescan method relative to control
Chain of Serine/threonine-protein kinase 24 (Homo sapiens) (Q9Y6E0 whole entry, looked up, the tested form may be a part): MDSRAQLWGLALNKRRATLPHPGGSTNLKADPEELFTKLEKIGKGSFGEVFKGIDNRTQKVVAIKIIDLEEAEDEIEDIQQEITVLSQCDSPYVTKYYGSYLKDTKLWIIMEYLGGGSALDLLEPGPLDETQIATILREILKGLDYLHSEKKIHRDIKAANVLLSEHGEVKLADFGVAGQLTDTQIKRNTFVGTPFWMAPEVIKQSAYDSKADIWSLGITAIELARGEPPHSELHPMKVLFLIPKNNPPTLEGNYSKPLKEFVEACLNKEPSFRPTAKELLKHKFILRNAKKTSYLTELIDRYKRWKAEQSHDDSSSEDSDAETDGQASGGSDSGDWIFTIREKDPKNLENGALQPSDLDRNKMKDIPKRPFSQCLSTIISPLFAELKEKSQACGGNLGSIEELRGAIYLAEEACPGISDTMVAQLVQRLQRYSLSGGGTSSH

[19] = biological target: RAC-alpha serine/threonine-protein kinase (Homo sapiens) (UniProt P31749); assay: Binding affinity to wild-type human partial length AKT1 expressed in bacterial expression system assessed as residual binding level at 1 uM by Kinomescan method relative to control
Mus musculus = assay: In vivo inhibition of SRC in C57B6 mouse assessed as reduction in phosphorylation of SRC Y416 at 5 mg/kg, ip measured after 2 to 4 hrs by Western blot analysis; format: functional, organism-based
Procedure, shortened: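 Adult C57B6 mice, n = 2 per condition, dosed intraperitoneally 5 mg/kg three times every 12 h; vehicle 5% DMSO/95% D5W. Spleens taken 2 or 4 h after the final dose and lysed in M-PER with protease/phosphatase inhibitors. Lysates blotted for phospho-SRC Y416, total SRC and β-actin.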

C=CC(=O)Nc1ccccc1Nc1nc(Nc2ccc(N3CCN(C)CC3)cc2)ncc1C(=O)Nc1c(C)cccc1Cl
Activity [1]: 100% | Activity [2]: 100% | Activity [3]: 85% | Activity [4]: 86% | Activity [5]: 82% | Activity [6]: 1.3% | Activity [7]: 98% | Activity [8]: 100% | Activity [9]: 100% | Activity [10]: 100% | Activity [11]: 100% | Activity [12]: 67% | Activity [13]: 100% | Activity [14]: 81% | Activity [15]: 96% | Activity [16]: 100% | Activity [17]: 68% | Activity [18]: 100% | Activity [19]: 89% | inhibition (Mus musculus): Active
